Data reported in ChEMBL document CHEMBL4266033, “Neolymphostin A Is a Covalent Phosphoinositide 3-Kinase (PI3K)/Mammalian Target of Rapamycin (mTOR) Dual Inhibitor That Employs an Unusual Electrophilic Vinylogous Ester” (J Med Chem, 2018).
The source made the active and inactive calls. The calls are words filed in the database; no cut-off is given here.

Columns and labels:
[1] = target: T1, Phosphatidylinositol 4,5-bisphosphate 3-kinase catalytic subunit alpha isoform (Homo sapiens, UniProt P42336); test: Binding affinity to human PI3Kalpha after 1 hr by KINOMEscan assay
T1 sequence (P42336 whole entry, canonical isoform): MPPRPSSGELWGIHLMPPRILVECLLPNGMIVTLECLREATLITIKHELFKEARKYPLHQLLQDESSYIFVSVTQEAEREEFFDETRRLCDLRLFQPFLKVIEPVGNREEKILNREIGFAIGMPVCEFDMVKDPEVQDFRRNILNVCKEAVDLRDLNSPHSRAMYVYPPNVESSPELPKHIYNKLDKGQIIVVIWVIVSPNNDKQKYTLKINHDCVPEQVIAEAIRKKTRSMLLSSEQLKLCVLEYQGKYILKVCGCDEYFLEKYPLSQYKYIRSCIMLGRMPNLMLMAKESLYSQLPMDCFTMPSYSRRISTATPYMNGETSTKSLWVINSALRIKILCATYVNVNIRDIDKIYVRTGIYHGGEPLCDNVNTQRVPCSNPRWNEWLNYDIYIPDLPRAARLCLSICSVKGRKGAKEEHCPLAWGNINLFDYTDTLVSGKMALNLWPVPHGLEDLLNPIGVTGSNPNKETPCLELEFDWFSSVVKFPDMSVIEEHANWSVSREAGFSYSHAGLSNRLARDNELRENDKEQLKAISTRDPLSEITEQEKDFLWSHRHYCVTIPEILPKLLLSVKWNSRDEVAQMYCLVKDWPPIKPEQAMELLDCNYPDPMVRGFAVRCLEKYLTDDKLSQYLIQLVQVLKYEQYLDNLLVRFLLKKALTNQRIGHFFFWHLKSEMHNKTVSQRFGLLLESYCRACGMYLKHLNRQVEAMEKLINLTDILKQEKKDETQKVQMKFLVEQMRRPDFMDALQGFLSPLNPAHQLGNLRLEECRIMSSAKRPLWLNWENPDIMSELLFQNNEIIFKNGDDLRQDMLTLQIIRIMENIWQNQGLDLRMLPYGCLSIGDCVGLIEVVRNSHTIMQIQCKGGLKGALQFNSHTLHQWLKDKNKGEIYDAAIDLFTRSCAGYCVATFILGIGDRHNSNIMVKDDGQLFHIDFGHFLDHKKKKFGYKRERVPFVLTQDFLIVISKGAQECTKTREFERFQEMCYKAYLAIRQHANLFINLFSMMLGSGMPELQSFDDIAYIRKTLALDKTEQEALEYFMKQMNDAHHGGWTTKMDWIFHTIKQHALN

[2] = target: Tyrosine-protein kinase Lck (Homo sapiens, UniProt P06239); test: Binding affinity to human LCK after 1 hr by KINOMEscan assay
[3] = target: T2, Aurora kinase A (Homo sapiens) (UniProt O14965); test: Binding affinity to human AURKA at 1 uM after 1 hr by KINOMEscan assay
T2 sequence (whole entry): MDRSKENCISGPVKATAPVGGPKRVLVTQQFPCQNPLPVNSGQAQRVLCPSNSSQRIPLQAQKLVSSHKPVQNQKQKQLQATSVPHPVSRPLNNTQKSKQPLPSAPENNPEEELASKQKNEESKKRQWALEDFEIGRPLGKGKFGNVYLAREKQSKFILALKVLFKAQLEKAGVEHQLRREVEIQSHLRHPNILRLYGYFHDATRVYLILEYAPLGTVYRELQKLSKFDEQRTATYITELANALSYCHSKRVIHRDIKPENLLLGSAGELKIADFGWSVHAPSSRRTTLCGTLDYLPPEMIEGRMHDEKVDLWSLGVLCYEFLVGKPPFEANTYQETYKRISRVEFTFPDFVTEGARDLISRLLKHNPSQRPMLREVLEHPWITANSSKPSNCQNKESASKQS

[4] = target: Aurora kinase B (Homo sapiens) (UniProt Q96GD4); test: Binding affinity to human AURKB at 1 uM after 1 hr by KINOMEscan assay
Aurora kinase B (Homo sapiens), sequence (Q96GD4 whole entry): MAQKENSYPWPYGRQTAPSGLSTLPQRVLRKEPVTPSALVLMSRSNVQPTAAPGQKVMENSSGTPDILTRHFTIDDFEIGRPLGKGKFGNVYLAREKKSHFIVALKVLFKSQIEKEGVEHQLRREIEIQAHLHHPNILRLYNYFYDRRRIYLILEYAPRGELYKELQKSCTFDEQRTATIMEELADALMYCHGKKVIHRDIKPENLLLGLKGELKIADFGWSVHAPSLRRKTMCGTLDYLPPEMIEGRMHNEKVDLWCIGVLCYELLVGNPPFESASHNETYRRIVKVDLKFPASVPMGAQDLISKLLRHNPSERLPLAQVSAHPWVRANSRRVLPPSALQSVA
In short: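 KINOMEscan competition binding profiling across 97 kinases. Affinity expressed as percent of control.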

[5] = target: Mitogen-activated protein kinase 8 (Homo sapiens) (UniProt P45983); test: Binding affinity to human JNK1 at 1 uM after 1 hr by KINOMEscan assay
Mitogen-activated protein kinase 8 (Homo sapiens), sequence (P45983 whole entry): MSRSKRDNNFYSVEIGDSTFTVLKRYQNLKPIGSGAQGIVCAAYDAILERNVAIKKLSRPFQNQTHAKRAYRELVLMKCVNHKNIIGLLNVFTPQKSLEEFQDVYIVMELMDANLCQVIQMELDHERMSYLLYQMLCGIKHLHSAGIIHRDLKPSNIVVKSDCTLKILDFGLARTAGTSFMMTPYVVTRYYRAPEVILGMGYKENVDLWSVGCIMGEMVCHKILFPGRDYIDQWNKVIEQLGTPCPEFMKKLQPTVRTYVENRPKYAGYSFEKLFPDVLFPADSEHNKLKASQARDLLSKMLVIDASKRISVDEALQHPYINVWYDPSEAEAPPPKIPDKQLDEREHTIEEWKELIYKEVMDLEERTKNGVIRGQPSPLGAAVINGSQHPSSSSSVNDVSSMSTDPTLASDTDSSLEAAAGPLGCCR

[6] = target: Mitogen-activated protein kinase 10 (Homo sapiens) (UniProt P53779); test: Binding affinity to human JNK3 at 1 uM after 1 hr by KINOMEscan assay
Mitogen-activated protein kinase 10 (Homo sapiens), sequence (P53779 whole entry): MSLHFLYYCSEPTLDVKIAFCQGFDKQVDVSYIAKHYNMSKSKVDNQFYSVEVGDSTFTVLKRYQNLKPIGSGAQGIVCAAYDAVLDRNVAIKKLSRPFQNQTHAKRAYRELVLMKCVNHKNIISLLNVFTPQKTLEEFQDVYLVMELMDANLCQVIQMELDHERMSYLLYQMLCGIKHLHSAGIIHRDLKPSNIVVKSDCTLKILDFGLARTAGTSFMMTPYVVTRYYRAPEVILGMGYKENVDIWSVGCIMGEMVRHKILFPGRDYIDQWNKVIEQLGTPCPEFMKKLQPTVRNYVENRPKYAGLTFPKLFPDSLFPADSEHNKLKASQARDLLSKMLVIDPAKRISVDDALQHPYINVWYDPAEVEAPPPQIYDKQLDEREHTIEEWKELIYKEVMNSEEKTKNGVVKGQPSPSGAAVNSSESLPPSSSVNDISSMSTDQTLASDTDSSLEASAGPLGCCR

[7] = Inhibition of PI3K in human HeLa cells assessed as reduction in EGF-stimulated AKT phosphorylation at S473 preincubated for 10 mins followed by EGF stimulation measured after 5 mins by Western blot analysis; type: cell-based
In short: (§1)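 HeLa cells were serum-starved overnight, pretreated with compound for 10 min, then stimulated with 10 ng mL-1 EGF for 5 min. Lysis was in boiling SDS sample buffer, with protein quantified at 660 nm. Equal protein was resolved by SDS-PAGE and Western blotted for pEGFR Tyr1068, pAKT Ser473/Thr308, and pERK1/2 Thr202/Tyr204 with total proteins and GAPDH, detected by ECL.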

[8] = target: Epidermal growth factor receptor (Homo sapiens) (UniProt P00533); test: Inhibition of EGFR in human HeLa cells assessed as reduction in EGF-stimulated ERK1/2 phosphorylation at T202/Y204 at 0.3 to 100 nM preincubated for 10 mins followed by EGF stimulation measured after 5 mins by Western blot analysis; type: cell-based; in short: as §1
Epidermal growth factor receptor (Homo sapiens), sequence (P00533 whole entry): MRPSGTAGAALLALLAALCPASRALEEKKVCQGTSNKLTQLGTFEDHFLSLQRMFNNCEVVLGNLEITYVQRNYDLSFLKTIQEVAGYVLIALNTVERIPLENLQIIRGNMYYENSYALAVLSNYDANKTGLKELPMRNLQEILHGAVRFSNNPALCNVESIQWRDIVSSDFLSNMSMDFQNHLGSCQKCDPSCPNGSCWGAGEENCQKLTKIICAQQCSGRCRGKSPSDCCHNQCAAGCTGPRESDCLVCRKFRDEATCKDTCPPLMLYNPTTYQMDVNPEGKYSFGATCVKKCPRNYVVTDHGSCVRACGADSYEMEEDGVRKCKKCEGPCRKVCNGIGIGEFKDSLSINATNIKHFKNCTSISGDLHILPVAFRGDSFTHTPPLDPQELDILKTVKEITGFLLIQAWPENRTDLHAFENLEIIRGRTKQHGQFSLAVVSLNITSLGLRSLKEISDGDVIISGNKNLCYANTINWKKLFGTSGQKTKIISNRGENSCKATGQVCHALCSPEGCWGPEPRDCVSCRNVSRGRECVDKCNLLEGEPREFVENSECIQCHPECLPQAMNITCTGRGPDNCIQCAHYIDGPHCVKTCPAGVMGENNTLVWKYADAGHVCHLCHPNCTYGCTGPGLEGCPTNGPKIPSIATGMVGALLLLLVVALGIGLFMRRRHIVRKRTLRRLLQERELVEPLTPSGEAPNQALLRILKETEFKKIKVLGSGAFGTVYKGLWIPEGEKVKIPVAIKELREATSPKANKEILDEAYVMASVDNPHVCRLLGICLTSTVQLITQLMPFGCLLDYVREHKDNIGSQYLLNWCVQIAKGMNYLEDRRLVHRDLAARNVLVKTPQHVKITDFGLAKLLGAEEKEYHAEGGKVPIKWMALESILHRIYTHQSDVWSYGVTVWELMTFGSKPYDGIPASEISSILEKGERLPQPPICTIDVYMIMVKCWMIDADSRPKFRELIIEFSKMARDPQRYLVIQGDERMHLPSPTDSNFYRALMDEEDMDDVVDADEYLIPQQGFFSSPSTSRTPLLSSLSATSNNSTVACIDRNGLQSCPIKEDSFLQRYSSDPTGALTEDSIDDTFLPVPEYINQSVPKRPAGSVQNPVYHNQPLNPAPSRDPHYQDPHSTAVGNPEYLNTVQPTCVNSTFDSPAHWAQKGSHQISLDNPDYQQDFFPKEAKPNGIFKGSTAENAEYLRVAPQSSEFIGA

[9] = target: Epidermal growth factor receptor (Homo sapiens) (UniProt P00533); test: Inhibition of EGFR in human HeLa cells assessed as reduction in EGF-stimulated EGFR phosphorylation at 0.3 to 100 nM preincubated for 10 mins followed by EGF stimulation measured after 5 mins by Western blot analysis; type: cell-based; in short: as §1
[10] = tested on: Panel NCI-60 (60 carcinoma cell lines); test: Growth inhibition of human NCI60 cells after 48 hrs by sulforhodamine B assay; type: functional
In short: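 NCI 60-cell line panel (leukemia, NSCLC, colon, CNS, melanoma, ovarian, renal, prostate, breast). 5-point dose-response curves with top concentration 50 µM. GI50, TGI and LC50 were calculated from the curves.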

[11] = target: T1, Phosphatidylinositol 4,5-bisphosphate 3-kinase catalytic subunit alpha isoform; test: Binding affinity to human PI3Kalpha equilibrate for 6 hrs by scan-kinetic platform assay
In short: (§2)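 scanKINETIC format on PI3Kα and PI3Kγ. […] Arm C: equilibrated 1 h. Arm B: equilibrated 1 h, diluted 30-fold, then re-equilibrated. Arm D: diluted immediately, then equilibrated. Kd compared with and without the dilution step to judge reversibility.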

[12] = target: T1, Phosphatidylinositol 4,5-bisphosphate 3-kinase catalytic subunit alpha isoform; test: Binding affinity to human PI3Kalpha equilibrate for 1 hr by scan-kinetic platform assay; in short: as §2
[13] = target: Phosphatidylinositol 4,5-bisphosphate 3-kinase catalytic subunit gamma isoform (Homo sapiens, UniProt P48736); test: Binding affinity to human PI3Kgamma equilibrate for 1 hr by scan-kinetic platform assay; in short: as §2
Phosphatidylinositol 4,5-bisphosphate 3-kinase catalytic subunit gamma isoform, sequence (P48736 whole entry, canonical isoform): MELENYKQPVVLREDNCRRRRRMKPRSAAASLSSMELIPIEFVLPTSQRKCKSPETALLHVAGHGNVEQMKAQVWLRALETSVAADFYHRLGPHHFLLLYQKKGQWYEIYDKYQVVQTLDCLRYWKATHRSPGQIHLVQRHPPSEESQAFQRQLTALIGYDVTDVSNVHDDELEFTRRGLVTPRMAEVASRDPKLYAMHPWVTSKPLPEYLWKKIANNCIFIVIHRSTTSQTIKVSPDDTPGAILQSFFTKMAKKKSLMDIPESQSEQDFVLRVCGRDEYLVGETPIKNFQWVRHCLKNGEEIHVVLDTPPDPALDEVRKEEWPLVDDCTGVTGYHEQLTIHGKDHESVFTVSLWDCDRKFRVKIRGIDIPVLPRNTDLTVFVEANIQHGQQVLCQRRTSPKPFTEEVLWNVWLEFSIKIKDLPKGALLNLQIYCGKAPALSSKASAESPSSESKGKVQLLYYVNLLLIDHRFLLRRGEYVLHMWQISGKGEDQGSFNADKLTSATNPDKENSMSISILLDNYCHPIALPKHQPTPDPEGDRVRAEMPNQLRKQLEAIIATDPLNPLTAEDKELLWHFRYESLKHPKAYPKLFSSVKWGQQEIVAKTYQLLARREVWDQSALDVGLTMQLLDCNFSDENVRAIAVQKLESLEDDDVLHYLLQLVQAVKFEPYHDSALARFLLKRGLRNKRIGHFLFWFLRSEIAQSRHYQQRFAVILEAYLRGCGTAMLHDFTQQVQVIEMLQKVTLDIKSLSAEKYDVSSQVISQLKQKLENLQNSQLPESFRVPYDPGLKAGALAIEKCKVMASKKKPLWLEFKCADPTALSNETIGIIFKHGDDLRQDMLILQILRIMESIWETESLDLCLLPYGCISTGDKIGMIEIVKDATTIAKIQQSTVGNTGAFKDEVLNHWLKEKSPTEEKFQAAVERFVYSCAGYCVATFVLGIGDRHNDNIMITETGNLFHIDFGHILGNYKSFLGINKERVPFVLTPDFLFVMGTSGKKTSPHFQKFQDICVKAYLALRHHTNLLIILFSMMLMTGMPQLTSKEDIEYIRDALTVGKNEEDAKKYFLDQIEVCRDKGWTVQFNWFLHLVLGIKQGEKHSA

[14] = target: T3, PI3-kinase p110-alpha/p85-alpha (Homo sapiens) (UniProt P27986+P42336); test: Binding affinity to PI3Kalpha/p85alpha (unknown origin) assessed as covalent modification at Lys802 residue at 4 uM after 2 mins by tandem MS/MS method; type: protein-complex assay
In short: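 Recombinant PI3Kα (p110α/p85α) at 2 μM mixed with 4 μM inhibitor in 10 mM HEPES pH 7.5, 100 mM NaCl, 5% DMSO. Timepoints quenched by unfolding in ice-cold 2 M guanidine-HCl/3% formic acid, snap-frozen in liquid N2, stored at −80 °C. Analysed by LC-MS/MS; mass shift of the modified peptide read out.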

[15] = target: T3, PI3-kinase p110-alpha/p85-alpha (Homo sapiens); test: Binding affinity to PI3Kalpha/p85alpha (unknown origin) assessed as covalent modification at Lys802 residue at 4 uM measured for 3/300 secs by hydrogen-deuterium exchange mass spectrometry; type: protein-complex assay
In short: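 PI3Kα (p110α/p85α) preincubated 30 min at 2 μM with 4 μM inhibitor or DMSO (5% final). Diluted to 0.4 μM in 50 μL for deuterium exchange at 3 s on ice and 300 s at 20 °C. Quenched with ice-cold 2 M guanidine-HCl/3% formic acid, then UPLC-TOF-MS. Peptide changes >5% and >0.4 Da with paired t-test p<0.01 taken as significant.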

For CO/C=C/C(=O)c1cc2c3c(c(N)cc(NC(=O)C(C)C)c3n1)N=C2, the Kd [1] was 0.88 nM, the Kd [2] was 4600 nM and the Activity [3] was “Active”. For the same compound, the Activity [4] was “Active”, the Activity [5] was “Active” and the Activity [6] was “Active”. The IC50 [7] was 3 nM, the inhibition [8] was “inactive” and the inhibition [9] was “inactive”. It also gave a GI50 [10] of 6 to 840 nM, a Kd [11] of 0.43 to 0.45 nM and a Kd [12] of 0.65 to 0.68 nM. The Kd [13] was 2 to 3.3 nM, the Activity [14] was “Active” and the Activity [15] was “Active”.
